Laboratory results as given in article PMC5995301 (International Journal of Nanomedicine, 2018).

What was measured:
[1] = system: human lung carcinoma (A549) cells; assay: In vitro cytotoxic effect; format: cell-based
Summary of the method: (§1)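 Cells were seeded at 5×10^3 cells/well and grown 24 h at 37°C. LLC cells were grown in DMEM with 10% FBS and A549 cells in RPMI with 10% FBS. Cells were exposed to serially diluted test compound at 0.01–10 μg/mL PMX-equivalent for 48 h. WST-8 (CCK-8) was added for 2 h and absorbance read at 450 nm. Viability is % of untreated cells; mean ± SD, n=6.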

A549 cells = assay: In vitro wound-healing assay, A549 cells; format: cell-based, human; conditions: 48 h
Summary of the method: (§2)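 Cells were plated at 3×10^4 cells/well on collagen-coated plates, LLC in DMEM and A549 in RPMI, each with 10% FBS. They were grown 48 h at 37°C to near-confluence. A wound maker scratched the monolayer, which was washed twice with PBS pH 7.4. Cells were then exposed to test compound at 0.01–10 μg/mL PMX-equivalent for 48 h at 37°C. Phase-contrast images every 12 h; automated edge-detection mask gave the area.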

[2] = In vitro permeability across a Caco-2 cell monolayer; format: in vitro ADME; conditions: human
Summary of the method: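 Caco-2 monolayers were grown on Transwell inserts (0.4 μm pores, 1.12 cm2). Test compound was applied. Transported samples were filtered (0.45 μm PVDF), and drug in them was quantified by HPLC-UV. The apparent permeability coefficient was calculated from the transported amount.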

[3] = Parallel artificial membrane permeability assay; format: in vitro ADME; conditions: PAMPA, pH 6.8
Summary of the method: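 Donor wells held test compound diluted in PBS pH 6.8 to 200 μg/mL PMX-equivalent; acceptor wells held PBS pH 6.8. Plates were incubated 5 h at room temperature, then donor and acceptor were both sampled. Permeated PMX was quantified by HPLC at 254 nm.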

In vitro drug release = format: physicochemical; conditions: basket 100 rpm
LLC tumor-bearing mice = assay: In vivo tumor growth inhibition in LLC tumor-bearing mice; parameters: species or system C57BL/6 mice
Summary of the method: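 Female C57BL/6 mice (20–25 g) received 1×10^6 LLC cells in 100 μL PBS pH 7.4 subcutaneously in the flank. At 80–100 mm3, mice were randomised into groups of 10 (untreated, oral daily, or IV once-weekly 20 mg/kg PMX in water). Oral groups were fasted 4 h before and 2 h after dosing. Calipers measured tumors every 3 days for 21 days; volume = a2×b×0.52. Mean ± SD, n=10.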

[4] = system: Lewis lung carcinoma (LLC) cells; assay: In vitro cytotoxic effect; format: cell-based; conditions: 48 h, read-out: Cell viability
Summary of the method: as §1

[5] = In vivo pharmacokinetic study in rats; conditions: Sprague Dawley, rat, plasma, po, 20 mg/kg
LLC cells = assay: In vitro wound-healing assay, LLC cells; format: cell-based; conditions: equivalent to 0.5 μg/mL (0.84 μM) PMX, 48 h
Summary of the method: as §2

[6] = once-weekly IV 20 mg/kg PMX, 3 weeks

Compound | Cell viability after the addition of excipient alone ([1]; A549 cells, excipient alone, amount matching the same molar concentration of PMX) | Inhibition of cell proliferation/migration, fold higher than control cells (A549 cells; equivalent to 0.5 μg/mL (0.84 μM) PMX) | Wound recovery rate (A549 cells; equivalent to 1 μg/mL (1.67 μM) PMX) | Papp at 5 h, 100 μg/mL [2] | Papp at 5 h, 200 μg/mL [3] | Drug dissolved within 15 min (In vitro drug release; 0.1 N HCl pH 1.2, 37°C) | Drug released within 15 min (In vitro drug release; phosphate buffer pH 6.8, 37°C) | Reduction in tumor volume and mass vs control mice (LLC tumor-bearing mice; once-a-day oral 20 mg/kg PMX in water, 21 days) | Tumor volume lower than control group (LLC tumor-bearing mice; [6]) | Tumor volume lower than oral PMX group (LLC tumor-bearing mice; [6]) | viability at 0.08 µM [4] | viability at 0.84 µM [4] | viability at 5 µg/mL [4] | half-life [5] | Relative wound recovery (LLC cells) | viability at 8.37 µM ([1]; Homo sapiens, A549, 48 h, read-out: Cell viability)
2-hydroxypropyl-beta-cyclodextrin [HP-beta-CD] | > 80% | – | – | – | – | – | – | – | – | – | – | – | – | – | – | –
Nc1nc2[nH]cc(CCc3ccc(C(=O)N[C@@H](CCC(=O)O)C(=O)O)cc3)c2c(=O)[nH]1 [PMX, N-[4-[2-(2-amino-3,4-dihydro-4-oxo-7H-pyrrolo[2,3-d]pyrimidin-5-yl)-ethyl]-benzoyl]-L-glutamic acid] | – | 1.28 fold | 54.0%±5.09% | 4.98 ± 0.96 nm/s | 6.65 ± 2.07 nm/s | More than 90% | More than 90% | did not show significant reductions in the tumor volume and mass | 49% | 46% | < 80% | 45.4% | 29.8% | 7.03 ± 1.61 h | 57.5%±5.76% | 52.2%
